Data set [1] is described as follows: AUC (0 to infinity) in CD-1 mouse at 2 mg/kg, iv administered as single bolus dose by LC-MS/MS analysis. It counts as ADME, organism-based. More on the design: time infinity, dose 2 mg/kg, route intravenous. Conditions: plasma. Put shortly:
(§1)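 Single 2 mg/kg IV bolus via lateral tail vein to male CD-1 mice. Mice euthanized at 0.083–24 h, 3 per time point (27 animals); cardiac-puncture blood into heparin on ice, plasma spun at 4 °C and immediately extracted with acetonitrile/0.1% formic acid plus IS, LC-MS/MS. Noncompartmental CL = Dose/AUC0–inf, t1/2 = 0.693/k, Vss from AUMC/AUC, MRT = Vss/CL.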

Data set [2] is described as follows: Plasma clearance in CD-1 mouse at 2 mg/kg, iv administered as single bolus dose by LC-MS/MS analysis. It counts as ADME, organism-based. Set-up: dose 2 mg/kg, route intravenous. The method in brief: as §1
Data set [3] can be described thus: Mean residence time in CD-1 mouse at 2 mg/kg, iv administered as single bolus dose by LC-MS/MS analysis. It counts as ADME, organism-based. More on the design: dose 2 mg/kg, route intravenous. Conditions: in vivo. Put shortly:
as §1

A short description of data set [4]: Half life in CD-1 mouse at 2 mg/kg, iv administered as single bolus dose by LC-MS/MS analysis. It counts as ADME, organism-based. Set-up: dose 2 mg/kg, route intravenous. As to conditions: in vivo. The method in brief:
as §1

Data set [5] in a line: Volume of distribution at steady state in CD-1 mouse at 2 mg/kg, iv administered as single bolus dose by LC-MS/MS analysis. It counts as ADME, organism-based. More on the design: dose 2 mg/kg, route intravenous. Conditions: in vivo, read-out: Vdss. Put shortly: as §1
Data set [6] can be described thus: In vitro half life in CD-1 mouse plasma at 0.83 uM by LC-MS/MS analysis. It counts as ADME, cell-free. Put shortly:
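Screening stability: compound at 0.83 µM in mouse plasma at 37 °C, up to 3 h; timed aliquots quenched into acetonitrile with tolbutamide IS, centrifuged, LC-MS/MS; half-life from depletion, CLint = (0.693/t1/2)/plasma concentration.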

Data set [7] relates to Plasma. Nature of the data set: Drug metabolism in CD-1 mouse plasma assessed as hydrolysis metabolite formation rate by LC-MS/MS analysis. It counts as ADME, cell-free. As to conditions: for Km: read-out: Km(app). The method in brief:
(§2)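 Mouse plasma depletion kinetics at 37 °C, substrate range 0.0023–5 µM, up to 3 h; samples quenched into acetonitrile/tolbutamide, LC-MS/MS. CLint per concentration from t1/2; apparent Vmax and Km fitted by nonlinear regression to Michaelis-Menten, formation rate simulated from fit; mean of two replicates.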

Data set [8] is described as follows: Drug metabolism in CD-1 mouse liver microsomes assessed as hydrolysis metabolite formation rate by LC-MS/MS analysis. It counts as ADME. As to conditions: for Km: read-out: Km(app). The method in brief: (§3)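 Mouse liver microsomes 0.25 mg/mL in 0.1 M phosphate pH 7.4, with or without 1 mM NADPH, substrate 0.0023–5 µM; sampling to 40 min into acetonitrile/IS, LC-MS/MS depletion. Hydrolysis Vmax/Km solved from no-NADPH incubations, then NADPH-dependent constants; metabolite formation rate simulated from fitted constants; duplicates.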

The nature of data set [9]: Drug metabolism in CD-1 mouse NADPH-fortified liver microsomes assessed as hydrolysis metabolite formation rate by LC-MS/MS analysis. It counts as ADME. As to conditions: for Km: read-out: Km(app). The method in brief:
as §3
On the technique in general: Liver microsomes are a subcellular fraction often used to study metabolism.

Data set [10] deals with Plasma. Nature of the data set: Drug metabolism in CD-1 mouse plasma assessed as maximum intrinsic clearance for hydrolysis metabolite formation by LC-MS/MS analysis. It counts as ADME, cell-free. The method in brief: as §2
Data set [11] is described as follows: Ratio of drug level in blood to plasma in CD-1 mouse at 1 uM treated 20 mins after amide hydrolysis inhibitor DFP challenge measured after 1 hr by LC-MS/MS analysis. As to conditions: whole blood. It counts as ADME. Put shortly:
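Fresh whole blood pre-incubated 20 min with 100 µM DFP, warmed to 37 °C, spiked to 1 µM, incubated 1 h, then plasma separated; reference plasma spiked at 1 µM. Extracted with 6 volumes acetonitrile/IS, LC-MS/MS; ratio = reference plasma peak area / treated plasma peak area.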

The nature of data set [12]: Fraction unbound in CD-1 mouse liver microsomes after 7 hrs by equilibrium dialysis method. It counts as ADME. The method in brief: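 Equilibrium dialysis of 0.25 mg/mL mouse liver microsomes in phosphate buffer against PBS, 7 h at 37 °C, 5% CO2, test compound 0.1, 0.5 or 2 µM, triplicate; LC-MS/MS; fraction unbound = buffer/microsome concentration.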
Data set [13] in a line: Fraction unbound in CD-1 mouse plasma after 7 hrs by equilibrium dialysis method. It counts as ADME, cell-free. Put shortly:
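Mouse plasma pre-treated 20 min with 100 µM DFP to block hydrolysis, spiked at 0.1, 0.5 or 2 µM, equilibrium dialysis against PBS for 7 h at 37 °C, 5% CO2, triplicate; matrix-matched samples extracted with acetonitrile/IS, LC-MS/MS; fu = buffer/plasma concentration.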
On the technique in general: In equilibrium dialysis free small molecules cross a membrane that holds back macromolecules.

The AUC(0-inf) is total exposure, with the tail of the curve extrapolated. Low readings indicate less exposure, high ones more exposure. One may read the clearance as the volume of plasma or blood freed of the substance per unit of time. A low value points to a low capacity for elimination. As a reminder, the MRT is the average time that molecules of a dose stay in the body. Usually half-life stands for the time needed for the level to fall by half in the phase considered. Higher therefore signals slow loss. For orientation: Km means the substrate concentration at which the rate is half of its maximum. The fraction unbound is free concentration divided by total concentration. Low readings indicate extensive binding, high ones weak binding. As for `CC(C)NC(=O)[C@H]1CC[C@@H](n2/c(=N/C(=O)c3cc(F)cc(F)c3)[nH]c3ccc(CN4CCC(C(C)(C)O)CC4)cc32)CC1`, in data set [1], the AUC(0-inf) amounted to 0.957 µM·h. This compound also showed a clearance in data set [2] of 58.5 mL/min/kg. Moreover, in data set [3], the MRT turned out to be 1.28 h. The compound also gave a half-life in [4] of 60.6 min. Further, the Vd in [5] was determined as 4.49 L/kg. This compound had a half-life at 0.83 µM in [6] of 174 min. The “Vmax(app)” value in [7] worked out at 3.81 pmol/min/mL; in data set [8] it was 5.12 pmol/min/mg; in data set [9], 143 pmol/min/mg. Further, the figures for the Michaelis-Menten constant (Km) in [7], in data set [8] and in data set [9] were 357 nM, 29.2 nM and 936 nM, respectively. For the same compound, the CL in [10] came to 10.7 uL/min.ml. The blood plasma ratio at 1 h, 1 µM in data set [11] turned out to be 0.9. The fraction unbound at 7 h in data set [12] was found to be 0.53; in [13] it was 0.046.
As to `CC(C)NC(=O)[C@H]1CC[C@@H](n2/c(=N/C(=O)c3cccc(C(F)(F)F)c3)[nH]c3ccc(CN4CCC(C(C)(C)O)CC4)cc32)CC1`, the area under the curve AUC(0-inf) in [1] stood at 1.2 µM·h. Besides, the clearance in [2] is 44.3 mL/min/kg. The compound further had an MRT in data set [3] of 2.92 h. The half-life in data set [4] was 132 min. Besides, the Vd in [5] came out at 7.78 L/kg. Besides, the half-life at 0.83 µM in data set [6] is 510 min. Further, the “Vmax(app)” value in [7] is 1.14 pmol/min/mL; in [8], 5.38 pmol/min/mg; in data set [9], 194 pmol/min/mg. Further, the Km amounted to 680 nM in data set [7], 261 nM in data set [8] and 1950 nM in [9]. The CL in data set [10] is on record as 1.68 uL/min.ml. Moreover, the blood plasma ratio at 1 h, 1 µM in [11] turned out to be 0.9. The figures for the free fraction (fraction unbound) at 7 h in [12] and in data set [13] were 0.22 and 0.012, respectively.
